Target: T1, AKR1C3 (Homo sapiens, UniProt P42330)
T1 sequence (P42330 1-323): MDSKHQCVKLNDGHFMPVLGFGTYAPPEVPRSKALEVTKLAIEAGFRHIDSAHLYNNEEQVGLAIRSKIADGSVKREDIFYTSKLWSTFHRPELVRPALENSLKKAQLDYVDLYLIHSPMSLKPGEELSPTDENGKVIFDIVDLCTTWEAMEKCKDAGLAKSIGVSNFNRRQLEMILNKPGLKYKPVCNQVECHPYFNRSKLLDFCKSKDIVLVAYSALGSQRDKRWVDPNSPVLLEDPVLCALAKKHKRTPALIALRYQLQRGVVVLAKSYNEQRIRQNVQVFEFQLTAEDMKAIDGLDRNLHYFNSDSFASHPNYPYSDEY
Assay: primary inhibition assay
Assay type: biochemical
Details: 10 µM compound, 1-acenaphthenol, NAD+, pH 9.0
Summary of the method: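 Recombinant enzyme oxidises 1-acenaphthenol with 2.3 mM NAD+. Medium is 100 mM phosphate pH 9.0, 0.005% Triton X-114, 5% DMSO. […] Test compound is at 10 µM. NADH increase is read at 340 nm, and initial velocities are compared with compound-free controls. Values are the mean of two independent experiments.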

SMILES	AKR1C3 inhibition (%)
O=C(Nc1ccc(Br)cc1C(=O)O)c1ccc(F)c([N+](=O)[O-])c1 [Compound 8]	no AKR1C3 isoform inhibition was observed
CCOc1cccc(C(=O)Nc2ccc(Br)cc2C(=O)O)c1 [Compound 14]	almost completely lost
CCCCOc1cccc(C(=O)Nc2ccc(Br)cc2C(=O)O)c1 [Compound 15]	almost completely lost
